Activity calls are given as the source filed them. No cut-off for these calls is given here.
What was measured:
[1] = test system: RAW264.7; test: Inhibition of MAPK/NFkappaB in ICR mouse RAW264.7 cells assessed as reduction in LPS-induced TNFalpha production at 10 uM pretreated for 0.5 hrs followed by LPS challenge and measured after 24 hrs by ELISA relative to control; assay type: cell-based
[2] = test system: RAW264.7; test: Inhibition of NFkappaB/MAPK signaling in LPS-induced mouse RAW264.7 cells assessed as down regulation of IkappaB expression at 10 uM preincubated for 0.5 hrs followed by LPS-challenge and measured after 30 mins by immunoblotting analysis; assay type: cell-based
In short: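 RAW 264.7 cells were pretreated with compound for 0.5 h and then stimulated with LPS for 30 min. Lysates were resolved on 10% or 12% SDS-PAGE and transferred to nitrocellulose. Membranes were blocked in TBS (pH 7.6) with 0.05% Tween 20 and 5% milk. Blots were probed for p-p38, p38, p-ERK, ERK, IκBα and GAPDH, detected with HRP secondaries and ECL.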

[3] = target: Transcription factor p65 (Mus musculus) (UniProt Q04207); test: Inhibition of LPS-induced NFkappaB p65 nuclear translocation in ICR mouse RAW264.7 cells preincubated for 0.5 hrs followed by LPS challenge and measured after 40 mins by DAPI staining-based immunofluorescence microscopic analysis; assay type: cell-based
Chain of Transcription factor p65 (Mus musculus) (Q04207 whole entry): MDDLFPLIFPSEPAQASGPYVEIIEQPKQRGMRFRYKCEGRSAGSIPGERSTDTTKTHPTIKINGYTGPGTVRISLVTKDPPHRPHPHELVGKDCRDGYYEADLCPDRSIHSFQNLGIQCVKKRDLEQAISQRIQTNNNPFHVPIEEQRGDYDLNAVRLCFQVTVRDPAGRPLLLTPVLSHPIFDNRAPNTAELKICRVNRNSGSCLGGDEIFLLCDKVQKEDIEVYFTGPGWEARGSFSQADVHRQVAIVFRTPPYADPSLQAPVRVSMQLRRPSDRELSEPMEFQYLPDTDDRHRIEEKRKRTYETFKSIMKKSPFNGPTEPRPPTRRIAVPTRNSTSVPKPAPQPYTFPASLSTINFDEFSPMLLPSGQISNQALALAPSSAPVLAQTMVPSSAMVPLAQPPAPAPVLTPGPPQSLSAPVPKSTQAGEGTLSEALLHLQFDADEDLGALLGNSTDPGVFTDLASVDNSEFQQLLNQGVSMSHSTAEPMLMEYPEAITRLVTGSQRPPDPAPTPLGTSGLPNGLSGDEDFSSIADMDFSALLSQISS
In short: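 RAW 264.7 cells were pretreated with compound for 0.5 h, then given LPS for 40 min (methods) or 45 min (legend). Cells were fixed with 4% paraformaldehyde and permeabilized in methanol. Anti-p65 (1:200) was applied overnight at 4 °C, then PE-conjugated secondary (1:200) for 2 h. Nuclei were stained with DAPI and cells viewed by fluorescence microscopy.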

[4] = Inhibition of MAPK/NFkappaB in ICR mouse RAW264.7 cells assessed as reduction in LPS-induced IL6 production pretreated for 0.5 hrs followed by LPS challenge and measured after 24 hrs by ELISA; assay type: cell-based
[5] = test system: RAW264.7; test: Inhibition of MAPK/NFkappaB signaling in ICR mouse RAW264.7 cells assessed as reduction in LPS-induced ICAM1 mRNA expression pretreated for 0.5 hrs followed by LPS challenge and measured after 40 mins by TRIZOL reagent-based RT-qPCR analysis; assay type: cell-based
In short: (§1)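 RAW 264.7 cells were pretreated with compound for 0.5 h and then activated with LPS. Values were normalized to actin and expressed relative to the LPS group.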

[6] = test system: RAW264.7; test: Inhibition of MAPK/NFkappaB signaling in ICR mouse RAW264.7 cells assessed as reduction in LPS-induced VCAM1 mRNA expression pretreated for 0.5 hrs followed by LPS challenge and measured after 40 mins by TRIZOL reagent-based RT-qPCR analysis; assay type: cell-based; in short: as §1
[7] = test system: Mus musculus; test: Antiinflammatory activity in C57BL/6 mouse model of LPS-induced acute lung injury assessed as reduction of F4/80 macrophage level in lung tissue at 10 mg/kg, ip administered daily for one week prior to LPS challenge measured after 6 hrs by hematoxylin staining-based immunohistochemistry method; assay type: functional, organism-based
In short: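 Lungs came from C57BL/6 mice dosed at 10 mg/kg i.p. daily for one week, then given intratracheal LPS 5 mg/kg and harvested at 6 h. Tissue was paraffin-embedded and cut into 5 µm sections. Antigen retrieval used microwaving in 0.01 mol/L citrate (pH 6.0), then 3% H2O2 in methanol for 30 min. Sections took LY-6G or F4/80 primary antibody overnight at 4 °C, secondary at 1:200, DAB development and hematoxylin counterstain.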

[8] = test system: Mus musculus; test: Antiinflammatory activity in C57BL/6 mouse model of LPS-induced acute lung injury assessed as reduction in TNF-alpha production in BALF at 10 mg/kg, ip administered daily for one week prior to LPS challenge and measured after 6 hrs by ELISA; assay type: functional, organism-based
In short: (§2)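 In C57BL/6 mice (eight per group), compound was dosed at 10 mg/kg i.p. once daily for a week, with a 0.9% saline vehicle control. LPS 5 mg/kg was given intratracheally and animals were euthanized with chloral hydrate after 6 h. TNF-α and IL-6 in serum and BALF were measured by ELISA. Data are mean ± SEM, n = 6.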

[9] = test system: Mus musculus; test: Antiinflammatory activity in C57BL/6 mouse model of LPS-induced acute lung injury assessed as reduction in IL-6 production in BALF at 10 mg/kg, ip administered daily for one week prior to LPS challenge and measured after 6 hrs by ELISA; assay type: functional, organism-based; in short: as §2
[10] = test system: Mus musculus; test: Antiinflammatory activity in C57BL/6 mouse model of LPS-induced acute lung injury assessed as reduction in TNF-alpha mRNA expression in lung tissue at 10 mg/kg, ip administered daily for one week prior to LPS challenge and measured after 6 hrs by TRIZOL reagent-based RT-qPCR analysis; assay type: functional, organism-based
In short: (§3)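 Mouse ALI model with eight C57BL/6 mice per group. Compound was given at 10 mg/kg i.p. daily for one week; controls received 0.9% saline. LPS was instilled intratracheally at 5 mg/kg. Mice were euthanized with chloral hydrate 6 h later and lungs collected. Lung mRNA for each target was quantified by real-time qPCR.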

[11] = test system: Mus musculus; test: Antiinflammatory activity in C57BL/6 mouse model of LPS-induced acute lung injury assessed as reduction in IL1beta mRNA expression in lung tissue at 10 mg/kg, ip administered daily for one week prior to LPS challenge and measured after 6 hrs by TRIZOL reagent-based RT-qPCR analysis; assay type: functional, organism-based; in short: as §3
[12] = test system: Mus musculus; test: Antiinflammatory activity in C57BL/6 mouse model of LPS-induced acute lung injury assessed as reduction in ICAM1 mRNA expression in lung tissue at 10 mg/kg, ip administered daily for one week prior to LPS challenge and measured after 6 hrs by TRIZOL reagent-based RT-qPCR analysis; assay type: functional, organism-based; in short: as §3
[13] = Oral bioavailability in Sprague-Dawley rat at 50 mg/kg measured up to 24 hrs by LC-MS/MS analysis; assay type: ADME, organism-based; details: in vivo
In short: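 The rat oral and intravenous plasma profiles (n = 5, tail sampling to 24 h, UHPLC-MS/MS) were used. Oral bioavailability was calculated as F = (AUC p.o × Dose i.v)/(AUC i.v × Dose p.o).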

[14] = AUC (0 to t) in Sprague-Dawley rat at 5 mg/kg, iv by UHPLC-MS/MS analysis; assay type: ADME, organism-based; details: in vivo
In short: (§4)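 Male Sprague-Dawley rats (250 ± 20 g) fasted overnight with free access to water, n = 5 per route. Intravenous dose was 5 mg/kg; the intragastric dose is printed as 20 mg/kg in the methods and 50 mg/kg in the table. Tail blood was taken at 0.083, 0.25, 0.5, 1, 2, 4, 6, 9, 12 and 24 h. Samples were centrifuged (12000 rpm, 10 min), deproteinized with 2 volumes of acetonitrile, re-centrifuged and quantified by UHPLC-MS/MS.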

[15] = MRT (0 to infinity) in Sprague-Dawley rat at 5 mg/kg, iv by UHPLC-MS/MS analysis; assay type: ADME, organism-based; details: in vivo; in short: as §4
[16] = Half life in Sprague-Dawley rat at 5 mg/kg, iv by UHPLC-MS/MS analysis; assay type: ADME, organism-based; details: in vivo; in short: as §4

| inhibition [3] | IC50 [4] | bioavailability [13] | AUC(0-t) [14] | MRT [15] | t1/2 [16] | Compound | inhibition [1] | inhibition [2] | inhibition [5] | inhibition [6] | Activity [7] | Activity [8] | Activity [9] | Activity [10] | Activity [11] | Activity [12] |
| --- | --- | --- | --- | --- | --- | --- | --- | --- | --- | --- | --- | --- | --- | --- | --- | --- |
| Active | 3.68 µM |  |  |  |  | COc1cc(/C=C/C(=O)N2CCC/C(=C\c3cc(OC)c(OC)c(OC)c3)C2=O)ccc1O | 90.9 to 92.5% | Active | Active | Active | Active | Active | Active | Active | Active | Active |
| Active | 2.4 µM | 26.6% | 34.4 ng·h/mL | 19.9 h | 0.2 h | COc1cc(/C=C/C(=O)N2CCC/C(=C\c3cc(OC)c(OC)c(OC)c3)C2=O)ccc1OC(C)=O | 90.9 to 92.5% | Active | Active | Active | Active | Active | Active | Active | Active | Active |

Source: ChEMBL document CHEMBL4387702, “Design and synthesis novel di-carbonyl analogs of curcumin (DACs) act as potent anti-inflammatory agents against LPS-induced acute lung injury (ALI)” (Eur J Med Chem, 2019)
